Laboratory results taken from ChEMBL document CHEMBL1123791, “3'-substituted 2',3'-dideoxynucleoside analogues as potential anti-HIV (HTLV-III/LAV) agents” (J Med Chem, 1987).

What was measured:
MT4 [1] = assay: Protection was determined by evaluation of cluster morphology and reclustering properties in […] at 0.008 uM concentration.; format: functional, Homo sapiens
ATH-8 cell line [2] = assay: Protection of ATH8 cells against the cytopathic effect of HIV.; format: functional; settings: Homo sapiens, read-out: ED50 (the source's name)
MT4 [3] = assay: Protection was determined by evaluation of cluster morphology and reclustering properties in […] MT-4 cells at 0.2 uM concentration; format: functional, Homo sapiens
ATH-8 cell line [4] = assay: Required dose to reduce viability of normal uninfected ATH8 cells.; format: functional; settings: Homo sapiens, read-out: ID50 (the source's name)
MT4 [5] = assay: Toxicity was determined by evaluation of cluster morphology and reclustering properties in mock infected MT-4 cells at 0.2 uM concentration; format: cell-based; settings: human, mt4, 0.2 µM
MT4 [6] = assay: Toxicity was determined by evaluation of cluster morphology and reclustering properties in mock infected MT-4 cells at 125 uM concentration; format: cell-based; settings: human, mt4, 125 µM
MT4 [7] = assay: Toxicity was determined by evaluation of cluster morphology and reclustering properties in mock infected MT-4 cells at 5 uM concentration; format: cell-based; settings: human, mt4, 5 µM
Method in brief: (§1)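 Mock-infected MT4 cells were seeded at 2.5×10^5 cells/mL with compound at 125–0.00032 µM and cultured 5 days at 37 °C. Cluster morphology was scored microscopically, then cells were dispersed by pipetting and reclustering read after 4 h. Scoring: ++ >90%, + 10–40%, − <10% toxicity.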

MT4 [8] = assay: Protection was determined by evaluation of cluster morphology and reclustering properties in […] MT-4 cells at 5 uM concentration.; format: functional, Homo sapiens
Method in brief: (§2)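 MT4 cells infected with HIV (300 CCID50/well) were seeded at 2.5×10^5 cells/mL with compound at 125, 5, 0.2, 0.008 or 0.00032 µM and kept 5 days at 37 °C. Clusters were scored microscopically, dispersed by pipetting, and reclustering assessed after 4 h at 37 °C. Scoring: +++ >90% protection.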

MT4 [9] = assay: Protection was determined by evaluation of cluster morphology and reclustering properties in […] MT-4 cells at 5 uM concentration; Range is 10-40; format: functional, Homo sapiens; method in brief: as §2
MT4 [10] = assay: Protection was determined by evaluation of cluster morphology and reclustering properties in […] MT-4 cells at 0.00032 uM concentration; format: functional, Homo sapiens; method in brief: as §2
MT4 [11] = assay: Protection was determined by evaluation of cluster morphology and reclustering properties in mock infected MT-4 cells at 125 uM concentration; Range is 10-40; format: functional, Homo sapiens; settings: in the assay text read “HIV infected” for “mock infected”; method in brief: as §2
MT4 [12] = assay: Protection was determined by evaluation of cluster morphology and reclustering properties in mock infected MT-4 cells at 125 uM concentration; format: functional, Homo sapiens; settings: in the assay text read “HIV infected” for “mock infected”; method in brief: as §2
MT4 [13] = assay: Toxicity was determined by evaluation of cluster morphology and reclustering properties in mock infected MT-4 cells at 125 uM concentration; Range is 10-40; format: cell-based; settings: human, mt4, 125 µM; method in brief: as §1
MT4 [14] = assay: Protection was determined by evaluation of cluster morphology and reclustering properties in […] MT-4 cells at 0.2 uM concentration; Range is 40-60; format: functional, Homo sapiens; method in brief: as §2
[15] = Therapeutic index (Ratio = ID50/ED50).
MT4 [16] = assay: Protection was determined by evaluation of cluster morphology and reclustering properties in […] at 5 uM concentration; Range is 40-60; format: functional, Homo sapiens
MT4 [17] = assay: Toxicity was determined by evaluation of cluster morphology and reclustering properties in mock infected MT-4 cells at 0.00032 uM concentration; format: cell-based; settings: human, mt4, 0.00032 µM; method in brief: as §1
MT4 [18] = assay: Toxicity was determined by evaluation of cluster morphology and reclustering properties in mock infected MT-4 cells at 0.2 uM concentration; Range is 10-40; format: cell-based; settings: human, mt4, 0.2 µM; method in brief: as §1
MT4 [19] = assay: Toxicity was determined by evaluation of cluster morphology and reclustering properties in mock infected MT-4 cells at 0.008 uM concentration; format: cell-based; settings: human, mt4, 0.008 µM; method in brief: as §1
MT4 [20] = assay: Protection was determined by evaluation of cluster morphology and reclustering properties in […] MT-4 cells at 0.008 uM concentration; Range is 10-40; format: functional, Homo sapiens; method in brief: as §2

Compound	Protection (MT4 [1])	EC50 (ATH-8 cell line [2])	Protection (MT4 [3])	IC50 (ATH-8 cell line [4])	Toxicity (MT4 [5])	Toxicity (MT4 [6])	Toxicity (MT4 [7])	Protection (MT4 [8])	Protection (MT4 [9])	Protection (MT4 [12])	selectivity ratio [15]	other results
Cc1cn([C@H]2C[C@H](I)[C@@H](CO)O2)c(=O)[nH]c1=O	<10%	> 500 µM	<10%	> 500 µM	< 10%	> 90%	< 10%	<10%				
CCc1cn([C@H]2C[C@H](N=[N+]=[N-])[C@@H](CO)O2)c(=O)[nH]c1=O	<10%	> 100 µM	<10%	> 100 µM	< 10%	> 90%	< 10%		10%			Protection (MT4 [10]): <10%
CCc1cn(C2CC(F)C(CO)O2)c(=O)[nH]c1=O (stereo unspecified)		> 500 µM	<10%	> 500 µM	< 10%	< 10%	< 10%	<10%				Protection (MT4 [11]): 10%
Cc1cn([C@H]2C[C@@H](OS(C)(=O)=O)[C@@H](CO)O2)c(=O)[nH]c1=O		> 100 µM	<10%	> 100 µM	< 10%		< 10%	<10%		>90%		Toxicity (MT4 [13]): 10%
Nc1ncnc2c1ncn2[C@H]1C[C@H](F)[C@@H](CO)O1					< 10%	< 10%	< 10%					
Cc1cn([C@H]2C[C@H](OS(C)(=O)=O)[C@@H](CO)O2)c(=O)[nH]c1=O		> 100 µM	<10%	> 100 µM	< 10%	< 10%	< 10%		10%	>90%		
Nc1ccn([C@H]2C=C[C@@H](CO)O2)c(=O)n1	<10%	0.3 µM		30 µM	< 10%	> 90%	< 10%	>90%			100	Protection (MT4 [14]): 40%
CCSC1CC(n2cc(C)c(=O)[nH]c2=O)OC1CO (stereo unspecified)	<10%	> 100 µM	<10%	100 µM	< 10%	> 90%	< 10%		10%		< 1	
Nc1ncnc2c1ncn2[C@H]1CC[C@@H](CO)O1		2.7 µM	<10%	> 500 µM	< 10%	< 10%	< 10%			>90%	> 148	Protection (MT4 [16]): 40%
Nc1ccn(C2CC(F)C(CO)O2)c(=O)n1 (stereo unspecified)	<10%	8 µM		> 250 µM		> 90%	> 90%				> 31	Protection (MT4 [14]): 40%; Toxicity (MT4 [17]): < 10%; Toxicity (MT4 [18]): 10%; Toxicity (MT4 [19]): < 10%; Protection (MT4 [10]): <10%
Nc1ccn(C2CC3OCC3O2)c(=O)n1 (stereo unspecified)		400 µM	<10%	> 500 µM	< 10%	< 10%	< 10%	<10%			> 1.2	Protection (MT4 [11]): 10%
CNc1nc(=O)n(C2CC(N=[N+]=[N-])C(CO)O2)cc1C (stereo unspecified)		> 100 µM	<10%	> 100 µM	< 10%	< 10%	< 10%		10%	>90%		
Cc1cn(C2CC(Cl)C(CO)O2)c(=O)[nH]c1=O (stereo unspecified)	<10%	> 500 µM	<10%	> 500 µM	< 10%	> 90%	< 10%		10%			
O=c1ccn(C2CCC(CO)O2)c(=O)[nH]1 (stereo unspecified)		> 500 µM	<10%	> 500 µM	< 10%	< 10%	< 10%	<10%		>90%		
Cc1cn(C2CC(Br)C(CO)O2)c(=O)[nH]c1=O (stereo unspecified)	<10%	> 500 µM	<10%	180 µM	< 10%	> 90%	< 10%		10%		< 0.4	
Cc1cn(C2CC(SCCO)C(CO)O2)c(=O)[nH]c1=O (stereo unspecified)		> 100 µM	<10%	> 100 µM	< 10%		< 10%	<10%				Protection (MT4 [11]): 10%; Toxicity (MT4 [13]): 10%
Nc1ncnc2c1ncn2[C@H]1C=C[C@@H](CO)O1		40 µM	<10%	52 µM	< 10%	> 90%	< 10%	<10%		<10%	1.3	Toxicity (MT4 [17]): < 10%; Toxicity (MT4 [19]): < 10%
CCO[C@H]1C[C@H](n2cc(C)c(=O)[nH]c2=O)O[C@@H]1CO	<10%	> 100 µM	<10%	> 100 µM	< 10%	> 90%	< 10%		10%			
Cc1cn([C@H]2C[C@H](OCC(=O)[O-])[C@@H](CO)O2)c(=O)[nH]c1=O.[Na+]		> 100 µM	<10%	> 100 µM	< 10%	< 10%	< 10%	<10%		<10%		
Cc1cn([C@H]2C[C@H](SC#N)[C@@H](CO)O2)c(=O)[nH]c1=O	<10%	> 100 µM	<10%	> 100 µM	< 10%	> 90%	< 10%		10%			
CCc1cn(C2CCC(CO)O2)c(=O)[nH]c1=O (stereo unspecified)	<10%		<10%		< 10%	< 10%	< 10%	<10%		<10%		Toxicity (MT4 [19]): < 10%
O=c1ccn([C@H]2C=C[C@@H](CO)O2)c(=O)[nH]1	<10%	> 100 µM	<10%	107 µM	< 10%	> 90%	< 10%	<10%			< 1.1	
Cc1cn([C@H]2C[C@H](N=[N+]=[N-])[C@@H](CO)O2)c(=O)[nH]c1=O (stereo in doubt; 9k) [ZIDOVUDINE]			<10%		< 10%			<10%		<10%		Toxicity (MT4 [6]; 125 µM): < 10%; Toxicity (MT4 [7]; 5 µM): < 10%
Nc1ncnc2c1ncn2[C@H]1C[C@H](O)[C@@H](CO)O1 [DEOXYADENOSINE]		> 100 µM	<10%	> 100 µM	< 10%		< 10%	<10%		<10%		Toxicity (MT4 [13]): 10%
Cc1cn([C@H]2C=C[C@@H](CO)O2)c(=O)[nH]c1=O [STAVUDINE]		4.1 µM	>90%	110 µM		> 90%	> 90%				27	Toxicity (MT4 [18]): 10%; Protection (MT4 [10]): <10%; Protection (MT4 [20]): 10%
Nc1ccn([C@H]2CC[C@@H](CO)O2)c(=O)n1 [ZALCITABINE]	<10%	0.2 µM		35 µM	< 10%	> 90%	< 10%	>90%			175	Protection (MT4 [14]): 40%
